How the values were obtained:
[1] = target: Protease (Human immunodeficiency virus 1, UniProt Q9YQ12); experiment: Inhibition of HIV-1 protease
[2] = tested on: Human immunodeficiency virus 1; experiment: Antiviral activity against HIV1 LAI infected in human MT2 cells; type: functional, organism-based; details: Human immunodeficiency virus 1, M:B_Lai
[3] = tested on: Human immunodeficiency virus 1; experiment: Antiviral activity against darunavir resistant HIV1 harboring protease P30 L10I/I15V/K20R/L24I/V32I/M36I/ M46L/L63P/K70Q/V82A/I84V/L89M mutant infected in human MT4 cells assessed as reduction in p24 Gag production; type: functional, organism-based; details: Human immunodeficiency virus 1, MT4
In short: (§1)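 MT-4 cells (10^5/mL) were exposed to 100 TCID50s of each HIV-1 and treated with drug. Inhibition of p24 Gag protein production was the endpoint for EC50. PI-resistant variants had been selected in vitro by passaging HIV-1 NL4-3 in MT-4 cells under increasing PI (up to 5 μM). Assays were run in duplicate, and values are means of two independent experiments.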

[4] = tested on: Human immunodeficiency virus 1; experiment: Antiviral activity against atazanavir resistant HIV1 harboring protease L23I/E34Q/K43I/M46I/I50L/G51A/L63P/A71V/V82A/T91A mutant infected in human MT4 cells assessed as reduction in p24 Gag production; type: functional, organism-based; details: Human immunodeficiency virus 1, MT4; in short: as §1
[5] = tested on: Human immunodeficiency virus 1; experiment: Antiviral activity against HIV1 NL4-3 infected in human MT4 cells assessed as reduction in p24 Gag protein production; type: functional, organism-based; details: Human immunodeficiency virus 1, NL4-3, MT4
[6] = Selectivity ratio of IC50 for antiviral activity against darunavir resistant HIV1 P30 harboring protease L10I/I15V/K20R/L24I/V32I/M36I/ M46L/L63P/K70Q/V82A/I84V/L89M mutant infected in human MT4 cells to IC50 for antiviral activity against wild-type HIV1 NL4-3; type: functional
[7] = Selectivity ratio of IC50 for antiviral activity against atazanavir resitant HIV1 harboring protease L23I/E34Q/K43I/M46I/I50L/G51A/L63P/A71V/V82A/T91A mutant infected in human MT4 cells to IC50 for antiviral activity against wild-type HIV1 NL4-3; type: functional
[8] = Selectivity ratio of IC50 for antiviral activity against lopinavir resistant HIV1 harboring protease L10F/V32I/M46I/I47A/A71V/I84V mutant infected in human MT4 cells to IC50 for antiviral activity against wild-type HIV1 NL4-3; type: functional
[9] = tested on: Human immunodeficiency virus 1; experiment: Antiviral activity against lopinavir resistant HIV1 harboring protease L10F/V32I/M46I/I47A/A71V/I84V mutant infected in human MT4 cells assessed as inhibition of p24 Gag production; type: functional, organism-based; details: Human immunodeficiency virus 1, MT4; in short: as §1

Protease, sequence (Q9YQ12 whole entry): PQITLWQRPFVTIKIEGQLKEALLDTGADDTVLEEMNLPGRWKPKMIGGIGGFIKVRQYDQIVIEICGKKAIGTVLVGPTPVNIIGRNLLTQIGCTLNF

Row | Compound | Ki [1] | IC50 [2] | IC50 [3] | IC50 [4] | IC50 [5] | Ratio IC50 [6] | Ratio IC50 [7] | Ratio IC50 [8] | IC50 [9]
1 | CC(C)CN(C[C@@H](O)[C@H](Cc1ccccc1)NC(=O)OC1C[C@@H]2CO[C@@H]3OC1C[C@H]23)S(=O)(=O)c1ccc2nc(NC(C)C)oc2c1 (stereo partly drawn) | 0.006 nM | 1.73 nM |  |  |  |  |  |  | 
2 | CC(C)CN(C[C@@H](O)[C@H](Cc1ccccc1)NC(=O)O[C@H]1C[C@H]2CO[C@H]3OC1C[C@@H]23)S(=O)(=O)c1ccc2nc(NC3CC3)sc2c1 | 0.027 nM | 1.86 nM |  |  |  |  |  |  | 
3 | CC(C)CN(C[C@@H](O)[C@H](Cc1cccc(F)c1)NC(=O)OC1C[C@@H]2CO[C@@H]3OC1C[C@H]23)S(=O)(=O)c1ccc2nc(NC3CC3)sc2c1 (stereo partly drawn) | 0.008 nM | 1.28 nM |  |  |  |  |  |  | 
4 | CC(C)CN(C[C@@H](O)[C@H](Cc1ccc(F)cc1)NC(=O)O[C@H]1C[C@H]2CO[C@H]3OC1C[C@@H]23)S(=O)(=O)c1ccc2nc(NC3CC3)sc2c1 | 0.036 nM | 0.4 nM |  |  |  |  |  |  | 
5 | COc1ccc(S(=O)(=O)N(CC(C)C)C[C@@H](O)[C@H](Cc2ccccc2)NC(=O)O[C@H]2C[C@H]3CO[C@H]4OC2C[C@@H]34)cc1 | 0.034 nM | 71.7 nM |  |  |  |  |  |  | 
6 | CC(C)CN(C[C@@H](O)[C@H](Cc1ccccc1)NC(=O)OC1C[C@@H]2CO[C@@H]3OC1C[C@H]23)S(=O)(=O)c1ccc2nc(NC3CC3)sc2c1 (stereo partly drawn) | 0.002 nM | 3.3 nM |  |  |  |  |  |  | 
7 | CC(C)CN(C[C@@H](O)[C@H](Cc1ccc(F)cc1)NC(=O)OC1C[C@@H]2CO[C@@H]3OC1C[C@H]23)S(=O)(=O)c1ccc2nc(NC3CC3)sc2c1 (stereo partly drawn) | 0.002 nM | 0.46 nM |  |  |  |  |  |  | 
8 | CC(C)CN(C[C@@H](O)[C@H](Cc1cccc(F)c1)NC(=O)O[C@H]1C[C@H]2CO[C@H]3OC1C[C@@H]23)S(=O)(=O)c1ccc2nc(NC3CC3)sc2c1 | 0.024 nM | 2.7 nM |  |  |  |  |  |  | 
9 | COc1ccc(S(=O)(=O)N(CC(C)C)C[C@@H](O)[C@H](Cc2ccccc2)NC(=O)OC2C[C@@H]3CO[C@@H]4OC2C[C@H]34)cc1 (stereo partly drawn) | 0.008 nM | 38 nM |  |  |  |  |  |  | 
10 | CC(C)CN(C[C@@H](O)[C@H](Cc1ccccc1)NC(=O)O[C@H]1C[C@H]2CO[C@H]3OC1C[C@@H]23)S(=O)(=O)c1ccc2nc(NC(C)C)oc2c1 | 0.047 nM | 0.3 nM | 640 nM | 350 nM | 38 nM | 17 | 9.1 | >26 | > 1000 nM
11 | CC(C)CN(C[C@@H](O)[C@H](Cc1cc(F)cc(F)c1)NC(=O)O[C@H]1C[C@H]2CO[C@H]3OC1C[C@@H]23)S(=O)(=O)c1ccc2nc(NC3CC3)sc2c1 | 0.007 nM | 2.25 nM |  |  |  |  |  |  | 
12 | CC(C)CN(C[C@@H](O)[C@H](Cc1cc(F)cc(F)c1)NC(=O)OC1C[C@@H]2CO[C@@H]3OC1C[C@H]23)S(=O)(=O)c1ccc2nc(NC3CC3)sc2c1 (stereo partly drawn) | 0.054 nM | 0.086 nM | 4.5 nM | 0.21 nM | 0.034 nM | 133 | 6.3 | 127 | 4.3 nM
13 | COC(=O)N[C@H](C(=O)N[C@@H](Cc1ccccc1)[C@@H](O)CN(Cc1ccc(-c2ccccn2)cc1)NC(=O)[C@@H](NC(=O)OC)C(C)(C)C)C(C)(C)C [ATAZANAVIR] |  |  | > 1000 nM | > 1000 nM | 4 nM |  |  | 107 | 430 nM

From ChEMBL document CHEMBL4402610 (J Med Chem, 2020)
